The test system of data set [1] is Mus musculus. The data set can be described thus: Antidepressant activity against Swiss-Webster mouse assessed as reduction in duration of immobility at 10 mg/kg, ip after 1 hr by tail suspension behavioral despair test relative to control. Type of data set: functional. Details: scale not given: the % may be the effect or the level left. As to conditions: route intraperitoneal. The essentials:
(§1)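 Mice dosed ip at 10 mg/kg in 0.5% w/v CMC in water (0.5 mL per 100 g body weight); controls got CMC alone; imipramine 10 mg/kg as reference. One hour later mice were hung by the tail from a shelf edge 80 cm above the floor, taped about 1 cm from the tail tip. Immobility (passive, completely motionless hanging) timed over 6 min; mean ± S.E.M., % deviation from control.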

Data set [2] has as its system Mus musculus. The data set can be described thus: Antidepressant activity against Swiss-Webster mouse at 10 mg/kg, ip after 1 hr by tail suspension behavioral despair test relative to imipramine. In kind it is functional. The following applies: route intraperitoneal. The essentials:
as §1

Data set [3] in a line: Chemical stability in ferricyanide solution assessed as rate of oxidation by UV spectroscopy. In kind it is physicochemical.
A short description of data set [4]: Chemical stability in 30% hydrogen peroxide assessed as rate of oxidation by UV spectroscopy. In kind it is physicochemical.
Data set [5] has as its system Brain. The experiment in a line: Drug level in Sprague-Dawley rat brain at 20 mg/kg, iv. Type of data set: ADME, organism-based. Further details: dose 20 mg/kg, route intravenous. The following applies: in vivo. The gist of the method:
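Male Sprague-Dawley rats received a freshly prepared DMF solution (25 mg/mL) via the external jugular vein at 20 mg/kg. Animals sacrificed at 10, 20 and 45 min. Whole brain homogenized in water plus 5% DMF in acetonitrile, then centrifuged; blood precipitated in acetonitrile. Supernatants filtered and the quaternary acid quantified by HPLC against recovery spikes of quaternary salt into blank rat brain and blood.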

Data set [6] in a line: Stability in phosphate buffer at pH 7.4 after 4 days by HPLC. In kind it is physicochemical. The essentials: (§2)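 Dihydropyridine carrier at 2 × 10^-1 mmol in 0.2 M phosphate buffer (pH 7.4 or 5.8) at room temperature (32 °C), followed for 4 days by HPLC for the parent and its oxidation or degradation products. Pseudo-first-order disappearance constant from linear regression of ln peak area against time; t1/2 calculated; n = 4.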

Data set [7] in a line: Stability in Swiss-Webster mouse brain homogenate assessed as rate of oxidation by HPLC. In kind it is ADME, tissue-based. The gist of the method:
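Brains from ten adult male Swiss-Webster mice were washed in ice-cold saline and homogenized in ice-cold isotonic phosphate buffer (0.2 mol, pH 7.4) to give 20% homogenate, then prewarmed 5 min at 37 °C. Methanolic dihydro compound added; held at 37 °C. Samples taken at 1–64 min into ice-cold methanol, frozen at −80 °C, then analysed by HPLC. Pseudo-first-order K and t1/2 from ln peak area vs time; n = 4.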

A short description of data set [8]: Stability in phosphate buffer at pH 5.8 after 4 days by HPLC. Type of data set: physicochemical. The gist of the method:
as §2

Data set [9] in a line: Stability in mouse plasma assessed as rate of oxidation by HPLC. In kind it is ADME, cell-free. The essentials: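 Heparinized mouse blood spun 4000 rpm for 20 min; plasma diluted to 80% with phosphate buffer (0.11 mol, pH 7.4) and prewarmed at 37 °C. Methanolic dihydro compound added; kept at 37 °C. Aliquots at 1, 2, 4, 8, 16, 32 and 64 min quenched in ice-cold methanol, frozen at −80 °C, centrifuged, filtered and run on HPLC. K_disapp and t1/2 from linear regression of ln peak area vs time; n = 4.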

With `CCOC(=O)C(C(=O)O)[n+]1cccc(C(=O)N/N=C/c2ccccc2O)c1.[Br-]` (stereo not given), the Activity in [1] turned out to be 39.15%; in data set [2], 90.2%.

On to `CN1C=CC(C(=O)N/N=C/c2ccccc2Cl)C=C1`, for which the half-life in data set [3] came out at 3.3 min; in [4], 6.3 min.

Turning to `CN(C)c1ccc(/C=N/NC(=O)C2C=CN(C(C(=O)O)C(=O)O)C=C2)cc1`, the Drug uptake in data set [5] stood at 29.17 µg/g. In addition, the half-life worked out at 248 min in [6]; 1.14 min in data set [3]; 3.15 min in [4]; 9.58 min in [7]; 169 min in data set [8]; 18.9 min in data set [9]. For the same compound, the Activity in data set [1] was 54.95%.

Regarding `CCOC(=O)C(C(=O)O)N1C=CC(C(=O)N/N=C/c2ccccc2Cl)C=C1` (stereo not given), in data set [5], the Drug uptake is 23.23 µg/g. Besides, the half-life turned out to be 402 min in data set [6]; 3.01 min in data set [3]; 5.3 min in data set [4]; 10.7 min in [7]; 252 min in data set [8]; 23.3 min in data set [9]. In addition, the Activity in data set [1] is on record as 40.9%; in data set [2] it was 86.7%.

As to `CCOC(=O)C(C(=O)O)[n+]1ccc(C(=O)N/N=C/c2ccccc2Cl)cc1.[Br-]` (stereo not given), the Activity in [1] is on record as 31.42%; in data set [2], 79.6%.

Turning to `CCOC(=O)C(C(=O)O)[n+]1ccc(C(=O)N/N=C/c2ccccc2O)cc1.[Br-]` (stereo not given), the Activity in data set [1] is recorded as 30.34%; in [2] it was 78.8%.

As for `CCOC(=O)C(C(=O)O)N1C=CC(C(=O)N/N=C/c2ccccc2O)C=C1` (stereo not given), the half-life in data set [3] is 2.48 min; in data set [4], 4.08 min. Also, the results for the Activity in [1] and in data set [2] were 36.7% and 92.8%, respectively.

Consider `CN(C)c1ccc(/C=N/NC(=O)c2cc[n+](C(C(=O)O)C(=O)O)cc2)cc1.[Br-]`, for which, in data set [1], the Activity came to 50.75%.

Consider `CCOC(=O)C(C(=O)O)N1C=CCC(C(=O)N/N=C/c2ccccc2O)=C1` (stereo not given), for which the results for the half-life in [3] and in data set [4] were 2.17 min and 3.85 min, respectively. For the same compound, in data set [1], the Activity was found to be 64.55%.

Consider `CN(C)CCCN1c2ccccc2CCc2ccccc21` [IMIPRAMINE], for which, in data set [1], the Activity amounted to 45.14%.

With `CCOC(=O)C(C(=O)O)N1C=CCC(C(=O)N/N=C/c2ccc(OC)cc2)=C1` (stereo not given), the half-life in [6] was determined as 260 min; in data set [3] it was 2.1 min; in data set [4], 3.35 min; in [7] it was 10.1 min; in [8], 196 min; in data set [9] it was 21.8 min.

What is called half-life is how long it takes for the measured level to halve.

Source of the values: ChEMBL document CHEMBL1136857, “1-Malonyl-1,4-dihydropyridine as a novel carrier for specific delivery of drugs to the brain” (Bioorg Med Chem, 2009).
